Screening results deposited in PubChem by several laboratories.
Compounds with a hit are over-represented: about 2.1% of the library has one in this group of screens.
A3G deaminase: inhibitors of human APOBEC3G DNA deaminase | Q9HC16 | recombinant A3G, ssDNA deamination FAM/TAMRA fluorescence | AID 493012 | inhibition, % at 20 µM | 0.28% of 330,000 active;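 active = inhibition of at least 40% at 20 µM, with no more than 30% in the related APOBEC3A deaminase screen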
Target sequence (Q9HC16 whole entry, looked up): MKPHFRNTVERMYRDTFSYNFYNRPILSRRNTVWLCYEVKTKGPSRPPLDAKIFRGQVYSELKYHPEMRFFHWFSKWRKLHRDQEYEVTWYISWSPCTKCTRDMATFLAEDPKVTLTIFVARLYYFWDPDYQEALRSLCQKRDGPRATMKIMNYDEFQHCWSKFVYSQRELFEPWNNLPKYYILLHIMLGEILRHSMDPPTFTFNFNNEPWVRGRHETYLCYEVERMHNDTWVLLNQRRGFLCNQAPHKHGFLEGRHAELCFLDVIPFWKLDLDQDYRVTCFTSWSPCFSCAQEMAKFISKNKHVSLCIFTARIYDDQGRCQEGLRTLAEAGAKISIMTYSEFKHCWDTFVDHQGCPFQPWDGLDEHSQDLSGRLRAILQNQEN
APOBEC3A inh: human APOBEC3A DNA deaminase inhibition; P31941; recombinant A3A, FAM/TAMRA ssDNA deamination fluorescence; inhibition, % at 20 µM; 0.41% of 330,000 active; AID 493011;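 active = at least 40% inhibition at 20 µM here, with at most 30% in a related deaminase screen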
SUMO Mot1 rescue: inhibitors of SUMOylation pathway: yeast Mot1-301 growth rescue; S. cerevisiae Mot1-301 growth rescue, ATP luminescence, 38.5C; percent above DMSO median, 100 means doubled; growth rescue, % at 18.8 µM; 1% of 320,000 active; AID 2716;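 active = every valid replicate shows activation above 250% relative to neutral control wells; inactive = the rest, any valid replicate at or below 250%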
ARFGAP1 inhibitor: inhibits rat ARF GTPase activating protein 1; Q62848; AID 651572; Arfgap1-stimulated ARF1 GTP hydrolysis, GDP FP detection; 0.26% of 360,000 active; inhibition, % at 16.5 µM;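 active = inhibition above a per-plate limit, mean inhibition of low control wells plus 3 SD, cut at about 25% in these data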
Target sequence (Q62848 1-136 limits assumed): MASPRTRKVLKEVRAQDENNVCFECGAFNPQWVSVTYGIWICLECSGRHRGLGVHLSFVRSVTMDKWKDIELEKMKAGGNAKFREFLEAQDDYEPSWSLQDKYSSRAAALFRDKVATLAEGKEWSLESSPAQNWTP
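Material: rat Arfgap1 GAP domain (His6, aa 1-136), purified enzyme. Also added: human ARF1(Δ1-17)-GTP substrate. Compound dosing: 16.5 µM single point, 1.26% DMSO. Timing: enzyme reaction 120 min at 25 °C after 20 min preincubation. Signal: GDP detection by fluorescence polarization. Read-out basis: percent inhibition of GAP-stimulated GDP formation, scaled between DMSO and no-Arfgap1 medians.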
ASAP1 inh: blocks human ASAP1-stimulated Arf1 GTP hydrolysis | GDP FP detection | inhibition, % at 16.5 µM | 0.19% of 360,000 active | AID 624377; in the data active = inhibition above about 25%
C2C12 statin: suppression of simvastatin myotoxicity | AID 602340 | rescue of ATP level, % at 7.49 µM | C2C12 myotubes + simvastatin, ATP luminescence, 48 h; scaled: DMSO 0, geranylgeraniol control 100 | 0.78% of 330,000 active;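 active = mean ATP rescue above about 67%, or every replicate alone reaching that limit, limit read from the data, passing the limit was not always enough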;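 also: myotubes were challenged with 10 µM simvastatin during compound exposure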
APOBEC3A confirm: confirmation of human APOBEC3A DNA deaminase inhibitors; shares compounds with APOBEC3A inh; recombinant A3A, ssDNA deaminase UDG fluorescence assay; inhibition, % at 20 µM; 63% of 1,400 active;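 active = inhibition reaching a set limit, 80% of the first screen's cutoff, at 20 µM in any replicate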
UDG ctr A3A: counter-screen for APOBEC3A inhibitors: UDG | UDG counterscreen, FAM/TAMRA uracil oligo fluorescence | AID 504714 | 1,000 tested, under 10 active | shares compounds with APOBEC3A inh | inhibition, % at 20 µM; call rule not given here
Of the large screens only hits and unclear results are named; the others gave an inactive call (follow-up assays come after a bar, where shown).

CCCC#Cc1ccc2c(c1)O[C@H](CN(C)C)[C@@H](C)CN([C@H](C)CO)S2(=O)=O	none (no result: A3G deaminase, APOBEC3A inh, SUMO Mot1 rescue, ARFGAP1 inhibitor, ASAP1 inh)
CCC(=O)N[C@@H]1C=C[C@@H](CC(=O)NCc2cc(F)cc(F)c2)O[C@@H]1CO	none (no result: A3G deaminase, APOBEC3A inh, SUMO Mot1 rescue, ARFGAP1 inhibitor, ASAP1 inh)
Cc1cc(C)nc(SCc2nnc(SCC(=O)Nc3ccc(Cl)c(C(F)(F)F)c3)o2)n1	APOBEC3A inh 70 | APOBEC3A confirm inactive | UDG ctr A3A inactive
O=C(COC(=O)c1ccc(Br)cc1)NCc1ccccc1	none (no result: C2C12 statin)
COc1ccc(CNC(=O)C[C@H]2CC[C@@H](NC(=O)c3cccc(F)c3)[C@H](CO)O2)cc1	none (no result: A3G deaminase, APOBEC3A inh, SUMO Mot1 rescue, ARFGAP1 inhibitor, ASAP1 inh)
C[n+]1ccccc1N1CCN(c2ccccc2Cl)CC1	APOBEC3A inh 60 (no result: C2C12 statin) | APOBEC3A confirm inactive
CN(CC(=O)Nc1c(Cl)cccc1Cl)C(=O)CNC(=O)c1ccc2ccccc2c1	APOBEC3A inh 42 | APOBEC3A confirm inactive | UDG ctr A3A inactive
N#Cc1c(SCC(=O)Nc2nc3ccc(Br)cc3s2)sc2c(O)cc(=O)[nH]c12	APOBEC3A inh 43 (no result: C2C12 statin) | APOBEC3A confirm 39 | UDG ctr A3A inactive
CNC[C@@H]1OCCCC[C@@H](C)Oc2ccc(NC(=O)Nc3ccc(C(F)(F)F)cc3)cc2C(=O)N([C@H](C)CO)C[C@@H]1C	none (no result: A3G deaminase, APOBEC3A inh, SUMO Mot1 rescue, ARFGAP1 inhibitor, ASAP1 inh)
CCCCCn1c2c(c(=N)c3ccccc31)CCC2	APOBEC3A inh 58 (no result: C2C12 statin) | APOBEC3A confirm 74 | UDG ctr A3A inactive
C[C@H](NC(=O)[C@@H]1[C@@H](CO)[C@@H]2Cn3c(cccc3=O)[C@H]1N2C(=O)C1CCCC1)c1ccccc1	none (no result: A3G deaminase, APOBEC3A inh, SUMO Mot1 rescue, ARFGAP1 inhibitor, ASAP1 inh)
CN(C)C(CNC(=O)c1cccs1)c1cccnc1 (centres undefined)	none
O=C(/C=C/c1ccccc1)c1cc(Br)ccc(=O)c1O	APOBEC3A inh 41 | APOBEC3A confirm 40
C[C@H](CO)N1C[C@H](C)[C@H](CN(C)S(=O)(=O)c2cn(C)cn2)Oc2c(NS(=O)(=O)c3ccccc3)cccc2C1=O	none (no result: A3G deaminase, APOBEC3A inh, SUMO Mot1 rescue, ARFGAP1 inhibitor, ASAP1 inh)
CCCNC(=O)N1[C@H](CO)[C@@H](c2ccccc2)[C@H]1CNC(=O)c1ccc(F)cc1	none (no result: A3G deaminase, APOBEC3A inh, SUMO Mot1 rescue, ARFGAP1 inhibitor, ASAP1 inh)
COc1ccc(CCCc2nnc(SCC(=O)Nc3ccc(C)c(C)c3)o2)cc1	APOBEC3A inh 50 (no result: C2C12 statin) | APOBEC3A confirm 72 | UDG ctr A3A inactive
CC(C)NC(=O)N1C[C@H]2[C@@H](c3ccccc31)[C@@H](CO)N2C(=O)c1ccccc1	none (no result: A3G deaminase, APOBEC3A inh, SUMO Mot1 rescue, ARFGAP1 inhibitor, ASAP1 inh)
C[C@@H]1CN([C@H](C)CO)C(=O)c2cc(N(C)C)ccc2O[C@@H](C)CCCCO[C@@H]1CN(C)C(=O)Nc1ccc2c(c1)OCO2	none (no result: A3G deaminase, APOBEC3A inh, SUMO Mot1 rescue, ARFGAP1 inhibitor, ASAP1 inh)
C[C@@H]1CN([C@H](C)CO)C(=O)Cc2cc(NC(=O)Nc3ccc4c(c3)OCO4)ccc2O[C@@H]1CN(C)Cc1ccc(C(F)(F)F)cc1	none (no result: A3G deaminase, APOBEC3A inh, SUMO Mot1 rescue, ARFGAP1 inhibitor, ASAP1 inh)
Cc1cc(C)n2nc(SCC#N)nc2n1	APOBEC3A inh 97 | APOBEC3A confirm inactive
CC(C)C(NC(=O)C1CCCCC1)C(=O)NCc1ccccn1 (centres undefined)	none
Cc1ccc(Cl)cc1N1CCN(c2cccc[n+]2C)CC1	APOBEC3A inh 46 | APOBEC3A confirm inactive
Cc1cc(C(=O)Nc2cccc3c2O[C@@H](CN(C)S(=O)(=O)c2cccs2)[C@H](C)CN([C@@H](C)CO)C3=O)n(C)n1	none (no result: A3G deaminase, APOBEC3A inh, SUMO Mot1 rescue, ARFGAP1 inhibitor, ASAP1 inh)
CN(CC(=O)N1CCN(Cc2ccccc2)CC1)C(=O)Cc1ccc(Cl)c(Cl)c1	APOBEC3A inh 50 | APOBEC3A confirm 34 | UDG ctr A3A inactive
CC=Cc1ccc2n(c1=O)C[C@@H]1[C@@H](CO)[C@H](C(=O)N3CCCCC3)N(C(=O)CC)[C@H]21 (mixture of isomers)	none (no result: A3G deaminase, APOBEC3A inh, SUMO Mot1 rescue, ARFGAP1 inhibitor, ASAP1 inh)
Cc1cc(C(=O)Nc2cccc3c2O[C@@H](CN(C)S(=O)(=O)c2ccccc2)[C@H](C)CN([C@H](C)CO)C3=O)n(C)n1	none (no result: A3G deaminase, APOBEC3A inh, SUMO Mot1 rescue, ARFGAP1 inhibitor, ASAP1 inh)
O=C(Cc1ccccc1)NNC1CC(=O)N(c2ccc(Cl)cc2)C1=O (centres undefined)	none
C[C@H]1CN([C@@H](C)CO)C(=O)c2cc(C#Cc3cccc(F)c3)cnc2O[C@H]1CN(C)C(=O)C1CCOCC1	none (no result: A3G deaminase, APOBEC3A inh, SUMO Mot1 rescue, ARFGAP1 inhibitor, ASAP1 inh)
O=c1oc(/C=C/c2ccc([N+](=O)[O-])s2)nc2ccccc12	APOBEC3A inh 43 (no result: ARFGAP1 inhibitor, ASAP1 inh) | APOBEC3A confirm 33
Cc1ccc(NC(=O)c2ccccc2CCc2ccccc2)c(C)c1	APOBEC3A inh 100 | APOBEC3A confirm inactive
O=C(CSc1nccc(=O)[nH]1)N1N=C2/C(=C/c3ccco3)CCCC2C1c1ccco1 (centres undefined)	APOBEC3A inh 46 | APOBEC3A confirm 34 | UDG ctr A3A inactive
